Assay results: ChEMBL document CHEMBL1158469 (J Med Chem, 2009)
pEC50, pIC50: −log10 of the molar value. The source made the active and inactive calls. The rule behind the calls is not given here.

Assays:
[1] = Induction of apoptosis in human BP3 cells after 1 to 2 days by FITC-annexin V and propidium iodide assay; format: functional, cell-based
[2] = Cytotoxicity against wild type mouse fibroblast assessed as induction of cell death at 10 uM by FITC-annexin V and propidium iodide assay; format: cell-based
In short: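 Wild-type MEFs seeded at half a million per well in DMEM with 10% FCS. Next day compound added at 0, 2.5, 5.0, 7.5 or 10 μM. On the following day, floating and trypsinized adherent cells were pooled and stained with Annexin V-FITC and PI in binding buffer. Analyzed by flow cytometry, with double-negative cells counted as viable.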

[3] = system: NCI-H460; experiment: Cytotoxicity against human H460 cells assessed as cell viability after 72 hrs by ATP-LITE assay; format: functional, cell-based; conditions: NCI-H460, 72 h
In short: (§1)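 ATP-LITE viability readout. Seeded 24 h before dosing (H460, H1299 at 2000 cells/well; PC3 at 3000 cells/well) in 12F2 or RPMI1640 with 5 mM L-glutamine, 5% FBS and pen/strep. Fresh 5% medium added, then compounds in 0.1% DMSO final. Viability read after 72 h treatment and normalized to DMSO-treated cells.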

[4] = target: Bcl-2-like protein 1 (Homo sapiens) (UniProt Q07817); experiment: Inhibition of Bcl-xL at 200 uM by 1D 1H NMR binding assay
[5] = system: Mus musculus; experiment: Reduction of spleen weight in human Bcl2 expressing B6 transgenic mouse at 72 umol/kg, ip administered as single dose after 24 hrs; format: functional; design: scale not given: the % may be the effect or the level left
In short: (§2)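 Age- and sex-matched B6Bcl2 transgenic mice (human BCL-2/IgH minigene, B cells accumulating in spleen), free of aggressive lymphoma. Single ip injection at 72 μmol/kg in 500 μL ethanol:Cremophor EL:saline 10:10:80; controls got vehicle alone. Killed with Avertin after 24 h and spleen weighed. Shrinkage expressed as percentage of maximum spleen-weight reduction.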

[6] = Cytotoxicity against human H1299 cells assessed as cell viability after 72 hrs by ATP-LITE assay; format: functional, cell-based; conditions: NCI-H1299, 72 h; in short: as §1
[7] = system: Mus musculus; experiment: Induction of spleen weight shrinkage in human Bcl2 expressing B6 transgenic mouse at 72 umol/kg, ip administered as single dose after 24 hrs; format: functional; in short: as §2
[8] = Cytotoxicity against Bax/Bak double knockout mouse fibroblast assessed as induction of cell death at 10 uM by FITC-annexin V and propidium iodide assay; format: cell-based
In short: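 MEFs (wild-type and Bax/Bak double knockout) seeded at half a million per well in DMEM with 10% FCS; next day compound added at final 0, 2.5, 5.0, 7.5 and 10 μM. After about one day, floating and trypsinised adherent cells were pooled and stained with Annexin V-FITC and PI. Flow cytometry scored Annexin V-negative/PI-negative cells as viable.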

[9] = Induction of apoptosis in human RS11846 cells after 1 to 2 days by FITC-annexin V and propidium iodide assay; format: functional, cell-based
[10] = Cytotoxicity against human PC3-ML cells assessed as cell viability after 72 hrs by ATP-LITE assay; format: functional, cell-based; in short: as §1
[11] = Stability in rat liver microsome at 4 uM after 1 hr; format: ADME; conditions: liver microsomes, read-out: Stability
In short: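 Compound incubated for 1 h in rat microsomal preparations; percentage of parent remaining was reported.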

[12] = Chemical stability after 60 days at room temperature by HPLC/LC-MS analysis; format: physicochemical; conditions: 1440 h
In short: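 Solid compounds stored in air at room temperature for 60 days. Stability followed by HPLC combined with LC-MS.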

[13] = system: Mus musculus; experiment: Toxicity in human Bcl2 expressing B6 transgenic mouse administered as single dose at 72 umol/kg, ip after 24 hrs; format: organism-based; conditions: in vivo
[14] = target: T1, Bcl-2-related protein A1 (Homo sapiens, UniProt Q16548); experiment: Displacement of F-BakBH3 from Bfl-1 by fluorescence polarization assay
T1 sequence (Q16548 whole entry): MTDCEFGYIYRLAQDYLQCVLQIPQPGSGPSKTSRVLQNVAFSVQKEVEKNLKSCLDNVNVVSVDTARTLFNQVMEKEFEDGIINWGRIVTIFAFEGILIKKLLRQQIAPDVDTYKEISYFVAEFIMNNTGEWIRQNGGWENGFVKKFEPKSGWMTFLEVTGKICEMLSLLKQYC

[15] = Stability in rat plasma after 1 hr at 37.5 degC; format: ADME, cell-free; conditions: read-out: Stability
In short: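 Compound incubated in rat plasma for 1 h; percentage of parent remaining was reported.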

[16] = Membrane permeability assessed as drug permeation at 100 uM at pH 7.2 after 8 hrs by PAMPA; format: ADME; conditions: pH 7.2, 8 h
[17] = system: Mus musculus; experiment: Toxicity in human Bcl2 expressing B6 transgenic mouse assessed as weight loss at 42 umol/kg, ip administered as single dose; format: organism-based; conditions: in vivo
[18] = system: Mus musculus; experiment: Toxicity in BALB/c mouse assessed as mortality at 75 mg/kg, ip administered as single dose after 14 days; format: organism-based; design: dose 75 mg/kg, route intraperitoneal; conditions: in vivo, 336 h
[19] = system: Mus musculus; experiment: Reduction of spleen weight in human Bcl2 expressing B6 transgenic mouse at 42 umol/kg, ip administered as single dose after 24 hrs; format: functional; design: scale not given: the % may be the effect or the level left
[20] = system: Mus musculus; experiment: Toxicity in BALB/c mouse assessed as mortality at 25 mg/kg, ip administered as single dose after 14 days; format: organism-based; design: dose 25 mg/kg, route intraperitoneal; conditions: in vivo, 336 h
[21] = system: Mus musculus; experiment: Toxicity in BALB/c mouse assessed as mortality at 50 mg/kg, ip administered as single dose after 14 days; format: organism-based; design: dose 50 mg/kg, route intraperitoneal; conditions: in vivo, 336 h
[22] = system: Mus musculus; experiment: Gastrointestinal toxicity in human Bcl2 expressing B6 transgenic mouse at 50 mg/kg, ip administered as single dose after 24 hrs; format: organism-based; design: dose 50 mg/kg, route intraperitoneal; conditions: in vivo
[23] = system: Mus musculus; experiment: Toxicity in human Bcl2 expressing B6 transgenic mouse assessed as gastrointestinal toxicity at 42 umol/kg, ip administered as single dose; format: organism-based; conditions: in vivo
[24] = system: Mus musculus; experiment: Toxicity in BALB/c mouse assessed as weight loss at 25 mg/kg, ip administered as single dose after 14 days; format: organism-based; design: dose 25 mg/kg, route intraperitoneal; conditions: in vivo, 336 h
[25] = system: Mus musculus; experiment: Toxicity in mouse assessed as reduction of spleen weight at 42 mg/kg, ip; format: organism-based; design: dose 42 mg/kg, route intraperitoneal; conditions: in vivo
In short: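 B6Bcl2 transgenic mice, six per group, given a single ip dose of 42 mg/kg (60 μmol/kg) in ethanol:Cremophor EL:saline 10:10:80; six vehicle-injected controls. Spleens weighed 24 h after injection. Data are means ± S.E. (n = 6).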

[26] = system: Mus musculus; experiment: Toxicity in BALB/c mouse assessed as weight loss at 50 mg/kg, ip administered as single dose after 14 days; format: organism-based; design: dose 50 mg/kg, route intraperitoneal; conditions: in vivo, 336 h
In short: (§3)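 Tolerability study in five mice given a single ip dose of 100, 75, 50 or 25 mg/kg. Animals observed for 14 days, recording body weight loss as morbidity and mortality.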

[27] = system: Mus musculus; experiment: Toxicity in BALB/c mouse assessed as mortality at 100 mg/kg, ip administered as single dose after 14 days; format: organism-based; design: dose 100 mg/kg, route intraperitoneal; conditions: in vivo, 336 h
[28] = system: Mus musculus; experiment: Toxicity in BALB/c mouse assessed as recovery of weight loss administered as single ip dose after 14 days; format: organism-based; conditions: in vivo, 336 h; in short: as §3
[29] = system: Mus musculus; experiment: Toxicity in BALB/c mouse assessed as weight loss at 75 mg/kg, ip after 5 days; format: organism-based; design: dose 75 mg/kg, route intraperitoneal; conditions: in vivo, 120 h; in short: as §3

Chain of Bcl-2-like protein 1 (Homo sapiens) (Q07817 whole entry): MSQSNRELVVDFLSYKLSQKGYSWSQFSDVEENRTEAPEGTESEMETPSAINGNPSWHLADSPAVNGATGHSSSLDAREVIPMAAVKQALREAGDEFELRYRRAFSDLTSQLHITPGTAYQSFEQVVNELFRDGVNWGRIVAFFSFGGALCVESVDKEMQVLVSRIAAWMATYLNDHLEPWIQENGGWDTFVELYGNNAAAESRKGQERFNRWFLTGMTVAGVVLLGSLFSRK

Compound | pEC50 [1] | Activity [2] | pEC50 [3] | Activity [4] | Activity [5] | Activity [7] | pEC50 [9] | pEC50 [10] | remaining at 1 h, 4 µM [11] | Stability [12] | Activity [13] | remaining at 1 h [15] | logPe [16] | further results
Cc1cc2c(C(C)C)c(O)c(O)c(C=O)c2c(O)c1-c1c(C)cc2c(C(C)C)c(O)c(O)c(C=O)c2c1O [GOSSYPOL] | 5.85 | Active | 5.52 | Active | <=20% | <=40% | 5.38 | 5.51 | – | – | – | – | – | pEC50 [6]: 5.22; Activity [8]: Active
Cc1cc2c(C(C)C)c(O)c(O)cc2c(O)c1-c1c(C)cc2c(C(C)C)c(O)c(O)cc2c1O [APOGOSSYPOL] | 5.33 | – | 5.46 | – | <=20% | <=40% | 5.30 | 4.98 | 64% | Stable | Non-toxic | 53% | -7.16 log cm/s | pIC50 [14]: < 5.00
Cc1cc2c(C(=O)NCC(C)c3ccccc3)c(O)c(O)cc2c(O)c1-c1c(C)cc2c(C(=O)NCC(C)c3ccccc3)c(O)c(O)cc2c1O (centres undefined) | – | 80% | – | Active | 40% | 85% | – | – | 76% | Stable | Toxic | 96% | -7.51 log cm/s | Activity [17]: 7.8%; Activity [18]: Non-toxic; Activity [19]: 70%; Activity [20]: Non-toxic; Activity [21]: Non-toxic; Activity [22]: Toxic; Activity [23]: Non-toxic; Activity [24]: Non-toxic; Activity [25]: Non-toxic; Activity [26]: <= 15%; Activity [27]: Non-toxic; Activity [28]: 80%; Activity [29]: Non-toxic
